Measurements taken from PubChem BioAssay.
The source made the active and inactive calls.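 The calls were made as follows, unless noted: active = visually confirmed hit in the image check and inhibition above 20%; inconclusive = visually confirmed hit but inhibition not above 20%; inactive = no visual hit in the image check.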

Tests used:
[1] = inhibitors of TNFa-induced NFkB p65 translocation, primary screen, imaging, HUVEC, MLSMR starter and 10KST1 sets (AID 438;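 active = inhibition above 20% together with a positive visual image hit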;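 also: compound added about 3h40 before a 20 min TNFalpha stimulation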;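 as to inhibition: signal is the nuclear over cytoplasmic p65 intensity ratio per well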); conditions: HUVEC TNFa-induced p65 nuclear translocation; cell count: measured here: nuclei count (cytotoxicity indicator), at 2.08 µM; inhibition: at 2 µM, stronger effect = higher value, 0% TNFa-plus-vehicle, 100% no-TNFa wells
[2] = inhibitors of mutant huntingtin aggregation, primary screen, imaging, exon1htt(103Q)mCFP cells, high-content imaging (AID 483;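 active = visual image review flags a hit and inhibition of aggregation exceeds 20%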;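 also: compound exposure lasted 3 days before fixation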;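 as to nuclei count: percent of the per-plate median nuclei count of sample wells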); conditions: exon1htt(103Q)mCFP cell line, aggregate imaging, at 2 µM; inhibition of aggregation: stronger effect = higher value; nuclei count: measured here: cell count, toxicity
[3] = inhibitors of E-selectin induction by TNFa, primary screen, imaging, HUVEC, immunofluorescence, MLSMR starter and 10KST1 sets (AID 487); conditions: HUVEC TNFalpha-induced E-selectin immunofluorescence imaging, at 2 µM; inhibition: stronger effect = higher value; nuclei count: measured here: cell number, toxicity;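 as to inhibition: signal is fraction of cell area covered by stained E-selectin grains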;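 as to nuclei count: 100% = median nuclei count of all wells on the same plate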
[4] = biological target: Voltage-gated potassium channel subunit beta-2 (Rattus norvegicus) (UniProt P62483); experiment: KvBeta enzyme negative modulators, primary screen, biochemical, NADPH fluorescence (AID 622;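 active = fluorescence slope higher than the sample average by over 3 SD, cut at about -0.22 in these data, passing the limit was not always enough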;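 also: slope of raw intensity against log time taken from 70 to 1610 s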); conditions: recombinant KvBeta, 4-cyanobenzaldehyde reduction, at 10 µM, stronger effect = higher value
[5] = biological target: Voltage-gated potassium channel subunit beta-2 (Rattus norvegicus) (UniProt P62483); experiment: KvBeta positive modulators, primary screen, biochemical, NADPH fluorescence (AID 623;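 active = NADPH fluorescence slope more negative than the mean of all samples by about 3 SD, 99.7% confidence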;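 also: fluorescence intensity change per second fitted from 20 to 320 s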); conditions: Recombinant KvBeta, NADPH fluorescence decrease slope, 10 min; at 10 µM; stronger effect = lower value
[6] = biological target: Alpha-2C adrenergic receptor (Homo sapiens) (UniProt P18825); experiment: modulators of alpha2C/GIRK thallium flux, primary screen, cell-based, HEK293 alpha2C/GIRK1/2 (AID 624;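 active = fluorescence slope after compound addition differing from the mean of all screened samples at 99.7% confidence, in either direction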;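 also: slope of fluorescence ratio to pre-addition baseline per second over 15 to 24 s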); conditions: thallium flux BTC fluorescence, at 10 µM, actives lie on both sides
[7] = inhibitors of larval lipid processing in zebrafish, primary screen, whole organism, PED6 fluorescence, gall bladder and intestine (AID 686;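 active = a full or partial loss of lipid-probe fluorescence in the fish gall bladder, intestine or both, judged by eye; inactive = no fluorescence loss, or compound toxic to the fish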;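 also: larvae 5 to 7 days old with five fish per well; signal comes from phospholipase A2 cleavage of quenched PED6 carried via bile; overnight exposure to compound and PED6 before scoring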); conditions: Zebrafish larvae PED6 lipid processing, fluorescence scoring; screened at 20 µM (by protocol)
How it was run: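 system = live zebrafish larvae aged 5-7 days, whole organism | probe or stimulus = ingested quenched lipid PED6 at 100 nM | doses = 20 µM single dose | timing = overnight exposure | detection = fluorescence microscopy with visual scoring of gall bladder and intestine | read-out = visual per-well fluorescence inhibition score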

[8] = inhibitors of Sendai virus-induced IRF3 signaling, primary screen, TLR/RLR signaling modifier project, cell-based, Sendai virus stimulus, luciferase, 10K MLSCN set (AID 602276;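 active = inhibition at or above 50% at 10 µM; inactive = inhibition below 50%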;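 also: firefly luciferase from ISG56 promoter only with Renilla not read in this screen; 0% = Sendai virus plus DMSO and 100% = medium plus DMSO without virus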); conditions: HEK293 RL24 IRF3 luciferase reporter, at 10 µM, stronger effect = higher value
[9] = inhibitors of poly I:C-induced TLR3 signaling, primary screen, cell-based, poly I:C stimulus, luciferase, 10K MLSCN set (AID 602277;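 active = inhibition of the reporter signal at or above 50%; inactive = inhibition below 50%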); conditions: HEK293-TLR3 RL24 IRF3 luciferase reporter, at 10 µM, stronger effect = higher value

Sequence of Alpha-2C adrenergic receptor (Homo sapiens) (P18825 whole entry, looked up): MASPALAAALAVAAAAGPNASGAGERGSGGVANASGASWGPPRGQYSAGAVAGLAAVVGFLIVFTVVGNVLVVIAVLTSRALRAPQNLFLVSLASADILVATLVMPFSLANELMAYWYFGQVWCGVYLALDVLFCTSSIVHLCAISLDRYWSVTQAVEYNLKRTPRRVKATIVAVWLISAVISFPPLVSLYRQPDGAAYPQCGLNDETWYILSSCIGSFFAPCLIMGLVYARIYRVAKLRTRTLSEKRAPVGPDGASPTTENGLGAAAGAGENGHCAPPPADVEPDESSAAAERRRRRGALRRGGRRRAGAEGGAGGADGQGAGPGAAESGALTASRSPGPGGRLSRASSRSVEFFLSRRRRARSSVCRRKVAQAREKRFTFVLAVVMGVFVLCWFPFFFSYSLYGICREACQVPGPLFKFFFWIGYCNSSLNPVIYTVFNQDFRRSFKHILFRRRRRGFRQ
Sequence of Voltage-gated potassium channel subunit beta-2 (Rattus norvegicus) (P62483 whole entry, looked up): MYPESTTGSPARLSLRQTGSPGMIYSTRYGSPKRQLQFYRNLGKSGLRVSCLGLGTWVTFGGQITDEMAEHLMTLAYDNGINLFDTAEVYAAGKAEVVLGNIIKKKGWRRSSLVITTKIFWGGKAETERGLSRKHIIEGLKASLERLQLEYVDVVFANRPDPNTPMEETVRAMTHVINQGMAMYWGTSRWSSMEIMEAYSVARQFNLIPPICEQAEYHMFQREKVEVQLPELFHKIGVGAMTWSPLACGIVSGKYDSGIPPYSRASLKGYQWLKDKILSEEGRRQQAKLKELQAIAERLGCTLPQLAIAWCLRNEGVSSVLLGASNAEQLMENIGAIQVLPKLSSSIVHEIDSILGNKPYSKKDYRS

SMILES | cell count [1] | inhibition [1] | inhibition of aggregation [2] | nuclei count [2] [%] | inhibition [3] | nuclei count [3] [%] | fluorescence slope [4] | NADPH fluorescence slope [5] | slope [6] | outcome [7] | inhibition [8] | inhibition [9]
CC(=O)NCCC(=O)Nc1ccc(C)c(F)c1 | 417 | -4.4% (inactive) | -5.1% (inactive) | 109 | -55.7% (inactive) | 110 | -0.451 (inactive) | -1.3e-05 (inactive) | 0.00617 (inactive) | inactive | -3.46% (inactive) | -7.08% (inactive)
O=C(CCCSc1nc2ccccc2s1)NC1=NCCS1 | 333 | -7.4% (inactive) | 10.8% (inactive) | 102 | -3.2% (inactive) | 102 | -0.409 (inactive) | -1.5e-05 (inactive) | 0.00541 (inactive) | inactive | 36% (inactive) | 60.9% (active)
Cc1cc(C(=O)Nc2c(C)n(C)n(-c3ccccc3)c2=O)c(C)o1 | 330 | -1.4% (inactive) | 5.3% (inactive) | 101 | 2% (inactive) | 100 | -0.412 (inactive) | -7.3e-05 (inactive) | 0.00524 (inactive) | inactive | 17% (inactive) | 14.7% (inactive)
CCOC(=O)Cn1nnnc1CN(Cc1ccc(OC)cc1)Cc1cc2cc(C)ccc2[nH]c1=O | 623 | -4.9% (inactive) | -27% (inactive) | 112 | 62.8% (inactive) | 135 | -0.384 (inactive) | 6.1e-07 (inactive) | 0.00608 (inactive) | inactive | -4.16% (inactive) | -1.51% (inactive)
O=C(Nc1cccnc1)Nc1ccc(F)c(Cl)c1 | 347 | 11.8% (inactive) | -11.4% (inactive) | 94.2 | -15.8% (inactive) | 107 | -0.517 (inactive) | 1.7e-05 (inactive) | 0.00552 (inactive) | inactive; toxic | -39.2% (inactive) | -103% (inactive)
CCCC(=O)Nc1ccc(C(=O)O)cc1NC(=O)CCC | 442 | -4.3% (inactive) | -9.3% (inactive) | 104 | 39.4% (inactive) | 89.9 | -0.441 (inactive) | -5e-05 (inactive) | 0.00422 (inactive) | inactive | 12.9% (inactive) | 15.5% (inactive)
Cc1ccc(CN2CCN(C(=O)C3CCC3)CC2)cc1 | 361 | 3.3% (inactive) | 23.3% (inactive) | 94.3 | -20.6% (inactive) | 104 | -0.447 (inactive) | -2.3e-05 (inactive) | 0.00503 (inactive) | inactive; toxic | 15.1% (inactive) | 6.88% (inactive)
O=C(Nc1ccc2[nH]c3c(c2c1)CCCC3)c1ccco1 | 446 | -20.5% (inactive) | 31% (inactive) | 85.7 | 78.9% (active) | 103 | -0.288 (inactive) | -4.7e-05 (inactive) | 0.00582 (inactive) | inactive | -30.4% (inactive) | -98.2% (inactive)
O=C(CSc1ncn[nH]1)NC1CC2CCC1C2 (stereo not drawn) | 264 | -16.8% (inactive) | 17% (inactive) | 80.8 | 56.4% (inactive) | 53 | -0.448 (inactive) | -3.5e-05 (inactive) | 0.00492 (inactive) | inactive | 2.17% (inactive) | 7.86% (inactive)
Cc1cc(Br)c(S(=O)(=O)n2nnc3ccccc32)cc1C | 608 | -4.5% (inactive) | 3.7% (inactive) | 81.9 | 29% (inactive) | 107 | -0.326 (inactive) | 2.1e-05 (inactive) | 0.00509 (inactive) | inactive | 13.1% (inactive) | 12.1% (inactive)
O=C(Cn1c(=O)oc2ccccc21)N1CCN(c2ccccc2)CC1 | 421 | 2.6% (inactive) | 10% (inactive) | 99.1 | -10.5% (inactive) | 114 | -0.407 (inactive) | -4.3e-05 (inactive) | 0.00535 (inactive) | inactive | 8.94% (inactive) | 14.4% (inactive)
Cc1nc(-c2ccccc2)sc1C(N)=O | 424 | 4.7% (inactive) | 25.4% (inactive) | 104 | -40.1% (inactive) | 117 | -0.524 (inactive) | 1.6e-05 (inactive) | 0.0052 (inactive) | inactive | -21.5% (inactive) | -49.1% (inactive)
CC(Sc1n[nH]c(=O)[nH]c1=O)C(=O)OCc1ccccc1 (stereo not drawn) | 281 | -2.5% (inactive) | 10.6% (inactive) | 89.4 | -83.4% (inactive) | 116 | -0.305 (inactive) | -2.2e-05 (inactive) | 0.00608 (inactive) | inactive | 14.4% (inactive) | 10.9% (inactive)
Cc1occc1-c1nnc(SCC(=O)N2CCOCC2)n1Cc1ccco1 | 382 | 3% (inactive) | -5.6% (inactive) | 82.5 | -41% (inactive) | 107 | -0.371 (inactive) | -5e-05 (inactive) | 0.00496 (inactive) | inactive | 8.29% (inactive) | 12.6% (inactive)
